Reference: article PMC8358123 (International Journal for Parasitology: Drugs and Drug …, 2021)

How the values were obtained:
PMM cytotoxicity = assay type: cell-based, mouse; settings: Swiss, mouse, PMM CC50, primary peritoneal mouse macrophages
MRC-5SV2 cytotoxicity = assay type: cell-based, human; settings: human, MRC-5SV2 cells, MRC-5 CC50, MRC-5SV2 cells, 3 days incubation
Method in brief: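 MRC-5SV2 cells (3×10^4 cells/mL) in MEM with Earl's salts, L-glutamine, NaHCO3 and 5% inactivated FCS, at 37 °C and 5% CO2. Exposure to test compound (ten 4-fold dilutions, top 64 μM, <1% DMSO) lasted 3 days. Resazurin was then added for 4 h at 37 °C, with fluorescence read at ex 550/em 590 nm. CC50 from % reduction relative to untreated (100%) and medium-only (0%) controls.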

[1] = system: T. b. brucei (Squib 427 strain); assay: In vitro activity against T. b. brucei; assay type: cell-based; settings: Trypanosoma brucei, read-out: T. b. bruc. EC50
[2] = system: T. cruzi Tulahuen CL2 β-galactosidase strain; assay: In vitro activity against T. cruzi intracellular amastigotes in MRC-5SV2 cells; assay type: cell-based; settings: Trypanosoma cruzi, MRC-5 SV2, 168 h, read-out: T. cruzi EC50
Method in brief: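 Nifurtimox-sensitive Tulahuen CL2 β-galactosidase parasites infected MRC-5SV2 fibroblasts in MEM with 200 mM L-glutamine, 16.5 mM NaHCO3 and 5% inactivated FCS, at 37 °C and 5% CO2. Wells held 4×10^3 cells and 4×10^4 parasites. Test compound was given as ten 4-fold dilutions (top 64 μM, <1% DMSO) for 7 days. CPRG was then added for 4 h at 37 °C and absorbance read at 540 nm. IC50 from % reduction versus untreated-infected controls; mean ± SEM, 2–4 experiments. Benznidazole reference.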

[3] = system: T. b. rhodesiense (STIB-900 strain); assay: In vitro activity against T. b. rhodesiense; assay type: cell-based; settings: Trypanosoma brucei, read-out: T. b. rhod. EC50
Method in brief: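 STIB-900 parasites, axenic in HMI-9 with 10% FBS at 37 °C and 5% CO2, seeded at 4×10^3 parasites/well. Test compound was given as ten 4-fold dilutions (top 64 μM, <1% DMSO). Growth period […], then resazurin added and fluorescence measured after 24 h. IC50 from a sigmoid variable-slope fit versus untreated controls; mean ± SEM, 2–4 experiments. Suramin as reference.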

Row | SMILES | CC50 at 5 days (PMM cytotoxicity) [µM] | CC50 at 3 days (MRC-5SV2 cytotoxicity) [µM] | EC50 [1] [µM] | EC50 [2] [µM] | EC50 [3] [µM]
1 | Cc1ncnc2c1c(F)cn2[C@@H]1O[C@H](CO)[C@@H](O)[C@H]1O [compound 6] | 32 | 0.3 | 0.41 | < 0.25 | < 0.25
2 | Cc1ncnc2c1c(Br)cn2[C@@H]1O[C@H](CO)[C@@H](O)[C@H]1O [compound 8] | 32 | 39.6 | > 64 | 5.28 | 3.84
3 | Cc1cn([C@@H]2O[C@H](CO)[C@@H](O)[C@H]2O)c2ncnc(C)c12 [compound 9] | > 64 | > 64 | 0.82 ± 0.32 | 1.54 ± 0.52 | 0.45 ± 0.08
4 | Cc1ncnc2c1c(SC(F)(F)F)cn2[C@@H]1O[C@H](CO)[C@@H](O)[C@H]1O [compound 11] | > 64 | – | > 64 | 30.9 | > 64
5 | C=Cc1cn([C@@H]2O[C@H](CO)[C@@H](O)[C@H]2O)c2ncnc(C)c12 [compound 12] | > 64 | > 64 | 2.73 ± 0.28 | 6.95 ± 1.29 | 2.2 ± 0.11
6 | C=C(C)c1cn([C@@H]2O[C@H](CO)[C@@H](O)[C@H]2O)c2ncnc(C)c12 [compound 14] | > 64 | 1.49 | 0.5 | 5.04 | < 0.25
7 | Cc1ncnc2c1c(C(C)C)cn2[C@@H]1O[C@H](CO)[C@@H](O)[C@H]1O [compound 15] | > 64 | 0.3 | 0.67 | 29.1 | 0.51
8 | Cc1ncnc2c1c(C1=CCCC1)cn2[C@@H]1O[C@H](CO)[C@@H](O)[C@H]1O [compound 16] | > 64 | > 64 | > 64 | > 64 | > 64
9 | Cc1ncnc2c1c(C1CCCC1)cn2[C@@H]1O[C@H](CO)[C@@H](O)[C@H]1O [compound 17] | > 64 | > 64 | > 64 | 48.9 | 53.6
10 | Cc1ncnc2c1c(C1=CCCCC1)cn2[C@@H]1O[C@H](CO)[C@@H](O)[C@H]1O [compound 18] | > 64 | > 64 | > 64 | > 64 | > 64
11 | Cc1ncnc2c1c(C1CCCCC1)cn2[C@@H]1O[C@H](CO)[C@@H](O)[C@H]1O [compound 19] | > 64 | > 64 | > 64 | > 64 | > 64
12 | Cc1ncnc2c1c(C1=CCOCC1)cn2[C@@H]1O[C@H](CO)[C@@H](O)[C@H]1O [compound 20] | > 64 | > 64 | 12.3 ± 2.45 | 2.87 ± 0.28 | 9.75 ± 0.02
13 | Cc1ncnc2c1c(C1CCOCC1)cn2[C@@H]1O[C@H](CO)[C@@H](O)[C@H]1O [compound 21] | > 64 | > 64 | 15.1 ± 1.02 | 3.98 ± 0.94 | 12 ± 1.75
14 | Cc1ncnc2c1c(-c1ccccc1)cn2[C@@H]1O[C@H](CO)[C@@H](O)[C@H]1O [compound 24] | > 64 | > 64 | > 64 | 40.3 | > 64
15 | CCCC#Cc1cn([C@@H]2O[C@H](CO)[C@@H](O)[C@H]2O)c2ncnc(C)c12 [compound 25] | > 64 | > 64 | 0.89 ± 0.21 | 20.4 ± 0.39 | 0.37 ± 0.08
16 | CCCCCc1cn([C@@H]2O[C@H](CO)[C@@H](O)[C@H]2O)c2ncnc(C)c12 [compound 26] | > 64 | > 64 | > 64 | > 64 | > 64
17 | CCCCC#Cc1cn([C@@H]2O[C@H](CO)[C@@H](O)[C@H]2O)c2ncnc(C)c12 [compound 27] | 8 | 7.58 | 0.52 | 2.08 | 1.19
18 | CCCCCCc1cn([C@@H]2O[C@H](CO)[C@@H](O)[C@H]2O)c2ncnc(C)c12 [compound 28] | > 64 | > 64 | > 64 | 42.1 | > 64
19 | CC(C)=Cc1cn([C@@H]2O[C@H](CO)[C@@H](O)[C@H]2O)c2ncnc(C)c12 [compound 29] | > 64 | > 64 | > 64 | > 64 | > 64
20 | Cc1ncnc2c1c(CC(C)C)cn2[C@@H]1O[C@H](CO)[C@@H](O)[C@H]1O [compound 30] | > 64 | > 64 | > 64 | > 64 | > 64
21 | Cc1ncnc2c1c(C#CC(C)C)cn2[C@@H]1O[C@H](CO)[C@@H](O)[C@H]1O [compound 31] | > 64 | > 64 | 23.5 | > 64 | 16
22 | Cc1ncnc2c1c(CCC(C)C)cn2[C@@H]1O[C@H](CO)[C@@H](O)[C@H]1O [compound 32] | > 64 | > 64 | > 64 | > 64 | 4
23 | Cc1ncnc2c1c(C#CC1CC1)cn2[C@@H]1O[C@H](CO)[C@@H](O)[C@H]1O [compound 33] | > 64 | 27.5 ± 19 | 1.36 ± 0.41 | 4.59 ± 0.89 | 0.34 ± 0.11
24 | Cc1ncnc2c1c(CCC1CC1)cn2[C@@H]1O[C@H](CO)[C@@H](O)[C@H]1O [compound 34] | > 64 | > 64 | > 64 | > 64 | > 64
25 | Cc1ncnc2c1c(/C=C/c1ccccc1)cn2[C@@H]1O[C@H](CO)[C@@H](O)[C@H]1O [compound 35] | 32 | 26.6 ± 1.42 | 6.19 ± 0.57 | 1.94 ± 0.09 | 4.54 ± 0.93
26 | Cc1ncnc2c1c(CCc1ccccc1)cn2[C@@H]1O[C@H](CO)[C@@H](O)[C@H]1O [compound 36] | > 64 | > 64 | > 64 | 40.3 | 38.7
27 | CCc1cn([C@@H]2O[C@H](CO)[C@@H](O)[C@H]2O)c2ncnc(CC)c12 [compound 37] | > 64 | 20.2 | 2.03 | > 64 | 2.02
28 | CCc1cn([C@@H]2O[C@H](CO)[C@@H](O)[C@H]2O)c2ncncc12 [compound 38] | > 64 | > 64 | 1.54 | 5.38 | 1.73
29 | CCc1cn([C@@H]2O[C@H](CO)[C@@H](O)[C@H]2O)c2nc[nH]c(=O)c12 [compound 40] | > 64 | > 64 | 48.5 | > 64 | 40.3
30 | CCc1cn([C@@H]2O[C@H](CO)[C@@H](O)[C@H]2O)c2ncnc(OC)c12 [compound 41] | > 64 | > 64 | 0.47 ± 0.01 | > 64 | 1.31 ± 0.44
